Assay [1] has as its target Dual specificity protein phosphatase 3 (Homo sapiens, UniProt P51452). Kind of assay: Inhibitory activity against vaccinia VH1-related phosphatase (VHR). In outline: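 Recombinant VHR expressed in E. coli and purified, used at 0.6 μM with 10 mM pNPP substrate in 50 mM succinate, 1 mM EDTA, 150 mM NaCl, pH 6.0, ± compound. Incubated 3 min at 37 °C, stopped with 1 N NaOH, and activity read as absorbance change at 405 nm.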

The target of assay [2] is T1, M-phase inducer phosphatase 2 (Mus musculus, UniProt P30306).
T1 sequence (P30306 whole entry): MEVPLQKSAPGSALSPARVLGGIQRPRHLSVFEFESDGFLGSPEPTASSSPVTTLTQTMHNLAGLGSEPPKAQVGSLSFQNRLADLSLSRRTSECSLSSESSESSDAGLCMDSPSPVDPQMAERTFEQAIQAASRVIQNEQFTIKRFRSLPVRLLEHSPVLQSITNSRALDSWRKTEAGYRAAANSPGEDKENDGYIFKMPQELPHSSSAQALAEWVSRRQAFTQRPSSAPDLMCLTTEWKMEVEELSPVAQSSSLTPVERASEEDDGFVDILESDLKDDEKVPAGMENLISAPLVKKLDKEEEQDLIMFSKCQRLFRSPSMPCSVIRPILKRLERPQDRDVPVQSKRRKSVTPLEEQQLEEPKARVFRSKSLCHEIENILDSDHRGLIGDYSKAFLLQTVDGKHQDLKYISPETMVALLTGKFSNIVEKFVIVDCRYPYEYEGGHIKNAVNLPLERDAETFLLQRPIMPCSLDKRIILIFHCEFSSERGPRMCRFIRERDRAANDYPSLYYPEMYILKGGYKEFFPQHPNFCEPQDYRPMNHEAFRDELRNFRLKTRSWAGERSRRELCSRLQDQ
In words: Inhibitory activity against cell division cycle 25B.

Dual specificity protein phosphatase 3, sequence (P51452 whole entry): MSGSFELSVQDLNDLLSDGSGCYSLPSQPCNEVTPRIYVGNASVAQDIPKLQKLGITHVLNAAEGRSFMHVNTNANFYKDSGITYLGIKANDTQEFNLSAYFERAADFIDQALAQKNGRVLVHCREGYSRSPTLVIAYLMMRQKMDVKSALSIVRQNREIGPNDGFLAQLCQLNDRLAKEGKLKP

Usually IC50 stands for the point on the concentration scale where inhibition reaches its midpoint. High values mean lower potency, low ones higher potency. Take `CC(C)=CCCC(C)CCOC(=O)c1c(O)oc(CO)c1O` (stereo unspecified) [4-Hydroxy-5-hydroxymethyl-2-oxo-2,5-dihydro-furan-3-carboxylic acid 3,7-dimethyl-oct-6-enyl ester]: the IC50 in assay [1] is above 250 µM; in assay [2] it was above 125 µM.
The like results for `O=C(OCc1ccccc1)c1c(O)oc(CO)c1O` [4-Hydroxy-5-hydroxymethyl-2-oxo-2,5-dihydro-furan-3-carboxylic acid benzyl ester] were, in that order, above 250 µM and above 125 µM.
Taken in the same sequence, the figures for `O=C(OC1CCCCC1)c1c(O)oc(CO)c1O` [4-Hydroxy-5-hydroxymethyl-2-oxo-2,5-dihydro-furan-3-carboxylic acid cyclohexyl ester] were above 250 µM and above 125 µM.

The record behind these values is BindingDB's records for doi:10.1021/jm0100741 (Tohoku University, 2001).
